From ChEMBL document CHEMBL5058577, “EUbOPEN Chemogenomics Library 2 (Multiplex)” (2022)

System: Fibroblast
Experiment: Multiplex assay against human fibroblast
Format: toxicity, cell-based
Outline: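 Hoechst33342, BioTracker Green Microtubule Cytoskeleton Dye, MitoTracker Red and Annexin V Alexa Fluor 680 were added to live cells at seeding, and imaging on a CQ1 microscope at 37°C and 5% CO2 followed compound addition. Gating by CellPathfinder machine learning separated cells into Hoechst high-intensity objects or normal cells, then normal cells into healthy, pyknosed or fragmented nuclei, then pyknosed cells into mitotic or apoptotic. Per cents of healthy-nucleus cells are reported for the tubulin, mitochondrial-mass and membrane-permeability phenotypes.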

[1] = 12 h, 1 µM, compound concentration 1 uM, replicate 1
[2] = 12 h, 1 µM, compound concentration 1 uM, replicate 2
[3] = 12 h, 10 µM, compound concentration 10 uM, replicate 1
[4] = 12 h, 10 µM, compound concentration 10 uM, replicate 2
[5] = 24 h, 1 µM, compound concentration 1 uM, replicate 1
[6] = 24 h, 1 µM, compound concentration 1 uM, replicate 2
[7] = 24 h, 10 µM, compound concentration 10 uM, replicate 1
[8] = 24 h, 10 µM, compound concentration 10 uM, replicate 2
[9] = 48 h, 1 µM, compound concentration 1 uM, replicate 1
[10] = 48 h, 1 µM, compound concentration 1 uM, replicate 2
[11] = 48 h, 10 µM, compound concentration 10 uM, replicate 1
[12] = 48 h, 10 µM, compound concentration 10 uM, replicate 2

Structure (SMILES): Cc1ccc(C(C)(O)c2nc3ccccc3s2)c(C)c1 (stereo not given)
- Population Apoptotic (%) [1]: 50%
- Population Fragmented Nuclei (%) [1]: 8%
- Population Healthy Nuclei (%) [1]: 78%
- Population Hoechst High Intensity Objects (%) [1]: 0%
- Population Membrane Permeable-Phenotype (%) [1]: 0%
- Population Mitochondria Different-Phenotype (%) [1]: 5%
- Population Mitotic Cells (%) [1]: 50%
- Population Normal (%) [1]: 99%
- Population Pyknosed Nuclei (%) [1]: 12%
- Population Tubulin-Different-Phenotype (%) [1]: 29%
- Total Cell Count [1]: 125
- Population Apoptotic (%) [2]: 44%
- Population Fragmented Nuclei (%) [2]: 22%
- Population Healthy Nuclei (%) [2]: 48%
- Population Hoechst High Intensity Objects (%) [2]: 5%
- Population Membrane Permeable-Phenotype (%) [2]: 3%
- Population Mitochondria Different-Phenotype (%) [2]: 6%
- Population Mitotic Cells (%) [2]: 56%
- Population Normal (%) [2]: 95%
- Population Pyknosed Nuclei (%) [2]: 29%
- Population Tubulin-Different-Phenotype (%) [2]: 36%
- Total Cell Count [2]: 180
- Population Apoptotic (%) [3]: 44%
- Population Fragmented Nuclei (%) [3]: 11%
- Population Healthy Nuclei (%) [3]: 72%
- Population Hoechst High Intensity Objects (%) [3]: 1%
- Population Membrane Permeable-Phenotype (%) [3]: 0%
- Population Mitochondria Different-Phenotype (%) [3]: 5%
- Population Mitotic Cells (%) [3]: 56%
- Population Normal (%) [3]: 98%
- Population Pyknosed Nuclei (%) [3]: 16%
- Population Tubulin-Different-Phenotype (%) [3]: 24%
- Total Cell Count [3]: 153
- Population Apoptotic (%) [4]: 22%
- Population Fragmented Nuclei (%) [4]: 31%
- Population Healthy Nuclei (%) [4]: 43%
- Population Hoechst High Intensity Objects (%) [4]: 7%
- Population Membrane Permeable-Phenotype (%) [4]: 15%
- Population Mitochondria Different-Phenotype (%) [4]: 6%
- Population Mitotic Cells (%) [4]: 77%
- Population Normal (%) [4]: 92%
- Population Pyknosed Nuclei (%) [4]: 25%
- Population Tubulin-Different-Phenotype (%) [4]: 60%
- Total Cell Count [4]: 149
- Population Apoptotic (%) [5]: 31%
- Population Fragmented Nuclei (%) [5]: 13%
- Population Healthy Nuclei (%) [5]: 73%
- Population Hoechst High Intensity Objects (%) [5]: 0%
- Population Membrane Permeable-Phenotype (%) [5]: 2%
- Population Mitochondria Different-Phenotype (%) [5]: 7%
- Population Mitotic Cells (%) [5]: 68%
- Population Normal (%) [5]: 99%
- Population Pyknosed Nuclei (%) [5]: 13%
- Population Tubulin-Different-Phenotype (%) [5]: 22%
- Total Cell Count [5]: 139
- Population Apoptotic (%) [6]: 47%
- Population Fragmented Nuclei (%) [6]: 25%
- Population Healthy Nuclei (%) [6]: 54%
- Population Hoechst High Intensity Objects (%) [6]: 5%
- Population Membrane Permeable-Phenotype (%) [6]: 11%
- Population Mitochondria Different-Phenotype (%) [6]: 5%
- Population Mitotic Cells (%) [6]: 52%
- Population Normal (%) [6]: 94%
- Population Pyknosed Nuclei (%) [6]: 20%
- Population Tubulin-Different-Phenotype (%) [6]: 43%
- Total Cell Count [6]: 173
- Population Apoptotic (%) [7]: 55%
- Population Fragmented Nuclei (%) [7]: 13%
- Population Healthy Nuclei (%) [7]: 74%
- Population Hoechst High Intensity Objects (%) [7]: 4%
- Population Membrane Permeable-Phenotype (%) [7]: 3%
- Population Mitochondria Different-Phenotype (%) [7]: 6%
- Population Mitotic Cells (%) [7]: 44%
- Population Normal (%) [7]: 95%
- Population Pyknosed Nuclei (%) [7]: 12%
- Population Tubulin-Different-Phenotype (%) [7]: 24%
- Total Cell Count [7]: 152
- Population Apoptotic (%) [8]: 38%
- Population Fragmented Nuclei (%) [8]: 27%
- Population Healthy Nuclei (%) [8]: 46%
- Population Hoechst High Intensity Objects (%) [8]: 6%
- Population Membrane Permeable-Phenotype (%) [8]: 12%
- Population Mitochondria Different-Phenotype (%) [8]: 9%
- Population Mitotic Cells (%) [8]: 61%
- Population Normal (%) [8]: 93%
- Population Pyknosed Nuclei (%) [8]: 25%
- Population Tubulin-Different-Phenotype (%) [8]: 61%
- Total Cell Count [8]: 143
- Population Apoptotic (%) [9]: 33%
- Population Fragmented Nuclei (%) [9]: 16%
- Population Healthy Nuclei (%) [9]: 73%
- Population Hoechst High Intensity Objects (%) [9]: 4%
- Population Membrane Permeable-Phenotype (%) [9]: 0%
- Population Mitochondria Different-Phenotype (%) [9]: 3%
- Population Mitotic Cells (%) [9]: 66%
- Population Normal (%) [9]: 95%
- Population Pyknosed Nuclei (%) [9]: 9%
- Population Tubulin-Different-Phenotype (%) [9]: 16%
- Total Cell Count [9]: 129
- Population Apoptotic (%) [10]: 50%
- Population Fragmented Nuclei (%) [10]: 28%
- Population Healthy Nuclei (%) [10]: 57%
- Population Hoechst High Intensity Objects (%) [10]: 3%
- Population Membrane Permeable-Phenotype (%) [10]: 5%
- Population Mitochondria Different-Phenotype (%) [10]: 6%
- Population Mitotic Cells (%) [10]: 50%
- Population Normal (%) [10]: 96%
- Population Pyknosed Nuclei (%) [10]: 14%
- Population Tubulin-Different-Phenotype (%) [10]: 39%
- Total Cell Count [10]: 174
- Population Apoptotic (%) [11]: 53%
- Population Fragmented Nuclei (%) [11]: 22%
- Population Healthy Nuclei (%) [11]: 68%
- Population Hoechst High Intensity Objects (%) [11]: 7%
- Population Membrane Permeable-Phenotype (%) [11]: 2%
- Population Mitochondria Different-Phenotype (%) [11]: 6%
- Population Mitotic Cells (%) [11]: 46%
- Population Normal (%) [11]: 92%
- Population Pyknosed Nuclei (%) [11]: 9%
- Population Tubulin-Different-Phenotype (%) [11]: 27%
- Total Cell Count [11]: 156
- Population Apoptotic (%) [12]: 43%
- Population Fragmented Nuclei (%) [12]: 34%
- Population Healthy Nuclei (%) [12]: 53%
- Population Membrane Permeable-Phenotype (%) [12]: 7%
- Population Mitochondria Different-Phenotype (%) [12]: 7%
- Population Mitotic Cells (%) [12]: 56%
- Population Pyknosed Nuclei (%) [12]: 12%
- Population Tubulin-Different-Phenotype (%) [12]: 64%
- Total Cell Count [12]: 143
